According to ChEMBL document CHEMBL4680226, “Design, synthesis, and evaluation of N-phenyl-4-(2-phenylsulfonamido)-benzamides as microtubule-targeting agents in drug-resistant cancer cells, displaying HDAC inhibitory response” (Eur J Med Chem, 2020):
Activity calls are given as the source filed them. The calls are words filed in the database; no cut-off is given here.

Key:
KB7D [1] = assay: Induction of apoptosis in human KB7D cells assessed as increase in cleaved caspase-8 expression at 0.01 to 0.1 uM measured after 48 hrs by Western blot analysis; format: functional, cell-based; conditions: dose 0.01-0.1 µM
Procedure, shortened: (§1)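 Resistant KB cells attached overnight, then drug-treated at the stated concentrations and times (24 h or 48 h). Lysates were immunoblotted for cleaved PARP, caspase-3, -8 and -9, and γH2AX, with anti-mouse or anti-rabbit IgG secondaries.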

KB-VIN [2] = assay: Cell cycle arrest in human KB-VIN cells assessed as increase in accumulation at G2/M phase at 0.01 to 0.05 uM measured after 18 to 24 hrs by propidium iodide staining based flow cytometry; format: functional; conditions: dose 0.01-0.05 µM, time 18-24 hrs
Procedure, shortened: (§2)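 Cells seeded at 2.5×10^5 per well and exposed to DMSO or compound for the stated times. They were washed in PBS and fixed overnight in ice-cold 70% ethanol at −20 °C. Staining used propidium iodide 80 µg/mL with 0.1% Triton X-100 and RNase A 100 µg/mL in PBS. DNA content was read by FACScan flow cytometry.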

Histone deacetylase 8 = target: T1, Histone deacetylase 8 (Homo sapiens, UniProt Q9BY41); assay: Inhibition of human recombinant HDAC8 using RHKAcKAc-AMC as substrate measured after 60 mins by fluorescence assay
T1 sequence (Q9BY41 whole entry): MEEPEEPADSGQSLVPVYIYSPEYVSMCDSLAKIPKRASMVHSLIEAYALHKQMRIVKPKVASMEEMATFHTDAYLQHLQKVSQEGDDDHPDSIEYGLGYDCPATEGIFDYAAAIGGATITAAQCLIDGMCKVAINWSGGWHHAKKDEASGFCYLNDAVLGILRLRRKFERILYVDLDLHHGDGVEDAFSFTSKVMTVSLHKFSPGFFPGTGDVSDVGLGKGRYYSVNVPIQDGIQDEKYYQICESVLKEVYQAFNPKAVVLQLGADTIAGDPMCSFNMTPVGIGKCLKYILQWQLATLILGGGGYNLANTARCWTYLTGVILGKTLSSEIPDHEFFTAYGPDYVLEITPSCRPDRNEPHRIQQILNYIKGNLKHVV

Histone deacetylase 2 = Histone deacetylase 2 (Homo sapiens, UniProt Q92769); assay: Inhibition of recombinant human C-terminal GST-tagged HDAC2 (1 to 488 residues) expressed in baculovirus infected insect cells using RHKKAc-AMC as substrate measured after 60 mins by fluorescence assay
KB-VIN [3] = assay: Induction of apoptosis in human KB-VIN cells assessed as increase in cleaved caspase-9 expression at 0.1 to 0.5 uM measured after 24 hrs by Western blot analysis; format: functional, cell-based; conditions: dose 0.1-0.5 µM; procedure, shortened: as §1
Histone deacetylase 1 = Histone deacetylase 1 (Homo sapiens, UniProt Q13547); assay: Inhibition of recombinant human full-length C-terminal FLAG-His tagged HDAC1 (1 to 482 residues) expressed in Sf21 insect cells using RHK-K(Ac)-AMC as substrate measured after 60 mins by fluorescence assay
KB7D [4] = assay: Induction of apoptosis in human KB7D cells assessed as increase in activated gammaH2AX expression by Western blot analysis; format: functional, cell-based; procedure, shortened: as §1
KB7D [5] = assay: Induction of apoptosis in human KB7D cells assessed as increase in activated gammaH2AX expression at 0.1 to 0.5 uM measured after 24 hrs by Western blot analysis; format: functional, cell-based; conditions: dose 0.1-0.5 µM; procedure, shortened: as §1
Tubulin (Homo sapiens) [6] = target: T2, Tubulin (Homo sapiens) (UniProt P68371+Q9H4B7+P0DPH7+P68366+Q13509+Q71U36+P04350+Q3ZCM7+P07437+P68363+Q9BQE3+Q6PEY2+Q13885+Q9BVA1+Q9BUF5); assay: Induction of microtubule disruption in human KB7D cells assessed as polymerized fraction at 1 uM measured after 16 hrs by SDS-PAGE analysis (reference value: 26.4 to 29%); format: cell-based
Procedure, shortened: (§3)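 KB-Vin or KB-7D cells treated 16 h, then lysed 5 min at 37 °C in the dark in hypotonic buffer (1% NP-40, 1 mmol/L MgCl2, 2 mmol/L EGTA, 50 mmol/L Tris-HCl pH 6.8, protease inhibitors). Spun 13000 rpm, 10 min, room temperature. Soluble supernatant and resuspended polymerized pellet run on SDS-PAGE.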

KB7D [7] = assay: Induction of apoptosis in human KB7D cells assessed as increase in cleaved PARP expression by Western blot analysis; format: functional, cell-based; procedure, shortened: as §1
Tubulin (Homo sapiens) [8] = target: T2, Tubulin (Homo sapiens); assay: Induction of microtubule disruption in human KB-VIN cells assessed as polymerized fraction at 1 uM measured after 16 hrs by SDS-PAGE analysis (reference value: 23.1 to 25.5%); format: cell-based; procedure, shortened: as §3
KB7D [9] = assay: Cell cycle arrest in human KB7D cells assessed as increase in accumulation at G2/M phase at 0.01 to 0.05 uM measured after 18 to 24 hrs by propidium iodide staining based flow cytometry; format: functional; conditions: dose 0.01-0.05 µM, time 18-24 hrs; procedure, shortened: as §2
KB = assay: Antiproliferative activity against human KB cells incubated for 48 hrs by SRB assay; format: functional
Procedure, shortened: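 KB parental and resistant sublines kept in RPMI 1640 with 5% FBS at 37 °C, 5% CO2. Cells plated, left overnight, then given graded compound concentrations for 48 h. A time-zero plate was fixed with 10% TCA at dosing. Cells were stained with 0.4% SRB in 1% acetic acid, unbound dye washed off, bound dye dissolved in 10 mM Tris base, and absorbance read at 515 nm.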

KB-VIN [10] = assay: Induction of apoptosis in human KB-VIN cells assessed as increase in cleaved caspase-9 expression at 0.05 uM measured after 48 hrs by Western blot analysis; format: functional, cell-based; procedure, shortened: as §1
KB7D [11] = assay: Cell cycle arrest in human KB7D cells assessed as increase in accumulation at sub-G1 phase at 0.01 to 0.1 uM measured after 48 hrs by propidium iodide staining based flow cytometry; format: functional; conditions: dose 0.01-0.1 µM; procedure, shortened: as §2
[12] = target: Histone deacetylase 3/Nuclear receptor corepressor 2 (HDAC3/NCoR2) (Homo sapiens, UniProt O15379); assay: Inhibition of human recombinant HDAC3/NCOR2 using RHKKAc-AMC as substrate measured after 60 mins by fluorescence assay; format: protein-complex assay
KB7D [13] = assay: Induction of apoptosis in human KB7D cells assessed as increase in cleaved PARP expression at 0.01 to 0.1 uM measured after 48 hrs by Western blot analysis; format: functional, cell-based; conditions: dose 0.01-0.1 µM; procedure, shortened: as §1
KB7D [14] = assay: Induction of apoptosis in human KB7D cells assessed as increase in cleaved caspase-8 expression by Western blot analysis; format: functional, cell-based
Procedure, shortened: (§4)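 KB-7D cells in RPMI 1640 with 5% FBS and 1% penicillin-streptomycin at 37 °C, 5% CO2, attached overnight. Treated with indicated concentrations for 24 or 48 h, lysed, and immunoblotted for cleaved caspases.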

KB7D [15] = assay: Induction of apoptosis in human KB7D cells assessed as increase in cleaved caspase-9 expression by Western blot analysis; format: functional, cell-based; procedure, shortened: as §4
Tubulin (Homo sapiens) [16] = target: T2, Tubulin (Homo sapiens); assay: Induction of microtubule disruption in human KB7D cells at 0.05 uM measured after 24 hrs by DAPI staining based deconvolution fluorescence microscopic analysis; format: cell-based
Procedure, shortened: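 Cells on glass coverslips treated 24 h, fixed in 4% paraformaldehyde for 15 min, and permeabilized with 0.5% Triton X-100. Blocked in PBS/2% BSA, stained with anti-beta-tubulin (1:250) and Alexa 488 anti-mouse (1:250), and mounted with DAPI. Imaged by wide-field deconvolution microscopy.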

KB-VIN [17] = assay: Induction of apoptosis in human KB-VIN cells assessed as increase in cleaved PARP expression at 0.1 to 0.5 uM measured after 24 hrs by Western blot analysis; format: functional, cell-based; conditions: dose 0.1-0.5 µM; procedure, shortened: as §1
KB-VIN [18] = assay: Induction of apoptosis in human KB-VIN cells assessed as increase in cleaved caspase-9 expression by Western blot analysis; format: functional, cell-based; procedure, shortened: as §1

Histone deacetylase 3/Nuclear receptor corepressor 2 (HDAC3/NCoR2), sequence (O15379 whole entry): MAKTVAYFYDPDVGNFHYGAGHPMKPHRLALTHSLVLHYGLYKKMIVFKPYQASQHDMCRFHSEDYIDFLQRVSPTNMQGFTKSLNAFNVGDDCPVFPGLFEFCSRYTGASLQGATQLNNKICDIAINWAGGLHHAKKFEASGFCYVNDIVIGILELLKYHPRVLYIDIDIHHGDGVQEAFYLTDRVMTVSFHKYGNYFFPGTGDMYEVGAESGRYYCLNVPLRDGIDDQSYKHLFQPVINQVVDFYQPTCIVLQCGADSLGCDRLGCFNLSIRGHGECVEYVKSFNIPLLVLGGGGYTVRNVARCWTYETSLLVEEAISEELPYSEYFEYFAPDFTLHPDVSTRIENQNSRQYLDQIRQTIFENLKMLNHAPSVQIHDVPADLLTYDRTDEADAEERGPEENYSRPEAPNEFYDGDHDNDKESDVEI
Histone deacetylase 3/Nuclear receptor corepressor 2 (HDAC3/NCoR2), sequence (Q9Y618 whole entry, further chain): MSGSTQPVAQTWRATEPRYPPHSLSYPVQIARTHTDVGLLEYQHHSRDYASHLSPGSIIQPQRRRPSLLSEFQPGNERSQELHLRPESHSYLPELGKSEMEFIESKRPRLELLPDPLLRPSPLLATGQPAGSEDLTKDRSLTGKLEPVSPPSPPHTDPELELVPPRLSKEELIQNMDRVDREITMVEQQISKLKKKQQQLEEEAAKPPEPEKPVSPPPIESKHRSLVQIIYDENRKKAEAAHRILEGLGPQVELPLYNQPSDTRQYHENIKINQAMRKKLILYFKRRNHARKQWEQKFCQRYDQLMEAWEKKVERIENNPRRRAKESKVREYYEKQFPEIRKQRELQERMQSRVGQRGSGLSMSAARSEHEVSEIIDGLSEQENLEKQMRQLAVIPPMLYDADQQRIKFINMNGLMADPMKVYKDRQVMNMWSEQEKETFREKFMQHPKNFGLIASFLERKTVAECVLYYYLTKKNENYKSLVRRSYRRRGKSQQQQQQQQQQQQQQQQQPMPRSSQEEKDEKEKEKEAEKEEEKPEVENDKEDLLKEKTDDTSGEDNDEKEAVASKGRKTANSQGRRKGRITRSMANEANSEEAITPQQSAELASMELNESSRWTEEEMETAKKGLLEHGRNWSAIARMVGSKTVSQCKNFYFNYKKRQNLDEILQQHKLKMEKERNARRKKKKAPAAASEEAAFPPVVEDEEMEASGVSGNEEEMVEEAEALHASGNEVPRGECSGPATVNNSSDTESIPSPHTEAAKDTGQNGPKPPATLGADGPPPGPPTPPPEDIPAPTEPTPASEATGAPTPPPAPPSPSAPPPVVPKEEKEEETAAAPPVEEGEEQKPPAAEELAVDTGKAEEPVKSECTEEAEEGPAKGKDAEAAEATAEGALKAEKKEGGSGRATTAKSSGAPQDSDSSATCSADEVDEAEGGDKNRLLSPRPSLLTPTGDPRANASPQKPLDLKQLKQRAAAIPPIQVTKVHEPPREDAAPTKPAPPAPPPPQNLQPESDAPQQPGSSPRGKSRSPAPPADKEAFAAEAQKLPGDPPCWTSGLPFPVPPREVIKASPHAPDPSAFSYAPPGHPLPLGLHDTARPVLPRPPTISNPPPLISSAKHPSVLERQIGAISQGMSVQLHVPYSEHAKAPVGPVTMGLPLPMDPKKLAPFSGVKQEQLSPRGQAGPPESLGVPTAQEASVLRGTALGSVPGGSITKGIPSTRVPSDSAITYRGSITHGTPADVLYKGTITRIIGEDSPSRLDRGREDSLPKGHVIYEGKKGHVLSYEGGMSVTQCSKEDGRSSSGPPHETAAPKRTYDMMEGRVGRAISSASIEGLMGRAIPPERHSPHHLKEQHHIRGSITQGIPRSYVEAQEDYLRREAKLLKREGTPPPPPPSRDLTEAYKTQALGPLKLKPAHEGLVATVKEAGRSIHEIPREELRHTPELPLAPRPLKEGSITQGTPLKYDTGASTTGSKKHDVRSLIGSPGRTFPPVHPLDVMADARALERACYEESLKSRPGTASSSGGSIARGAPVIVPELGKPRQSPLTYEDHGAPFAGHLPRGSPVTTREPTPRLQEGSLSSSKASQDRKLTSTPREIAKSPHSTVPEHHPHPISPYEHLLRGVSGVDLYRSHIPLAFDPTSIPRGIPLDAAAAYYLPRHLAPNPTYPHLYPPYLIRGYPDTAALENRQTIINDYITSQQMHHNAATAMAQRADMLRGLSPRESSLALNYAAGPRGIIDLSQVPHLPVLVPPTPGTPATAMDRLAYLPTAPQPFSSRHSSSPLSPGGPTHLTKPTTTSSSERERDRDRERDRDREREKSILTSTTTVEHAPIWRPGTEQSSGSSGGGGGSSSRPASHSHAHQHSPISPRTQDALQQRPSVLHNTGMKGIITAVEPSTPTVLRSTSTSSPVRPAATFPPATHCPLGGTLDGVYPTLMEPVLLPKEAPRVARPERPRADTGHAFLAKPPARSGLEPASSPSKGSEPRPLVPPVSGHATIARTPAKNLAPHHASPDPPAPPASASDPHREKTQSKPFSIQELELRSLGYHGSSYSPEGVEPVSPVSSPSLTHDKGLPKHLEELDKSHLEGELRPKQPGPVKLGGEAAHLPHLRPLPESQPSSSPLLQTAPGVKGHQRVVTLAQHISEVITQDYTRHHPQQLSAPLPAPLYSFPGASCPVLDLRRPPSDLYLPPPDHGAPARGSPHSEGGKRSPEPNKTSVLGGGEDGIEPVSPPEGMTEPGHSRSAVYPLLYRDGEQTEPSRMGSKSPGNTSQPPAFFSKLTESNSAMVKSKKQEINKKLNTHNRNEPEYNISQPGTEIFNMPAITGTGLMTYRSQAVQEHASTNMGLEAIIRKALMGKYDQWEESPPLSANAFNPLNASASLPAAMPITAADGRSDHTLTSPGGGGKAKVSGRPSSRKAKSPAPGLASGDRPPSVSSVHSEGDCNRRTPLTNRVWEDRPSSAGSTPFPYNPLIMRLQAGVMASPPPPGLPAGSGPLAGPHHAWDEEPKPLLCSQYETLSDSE
Histone deacetylase 2, sequence (Q92769 whole entry, the tested form may be a part): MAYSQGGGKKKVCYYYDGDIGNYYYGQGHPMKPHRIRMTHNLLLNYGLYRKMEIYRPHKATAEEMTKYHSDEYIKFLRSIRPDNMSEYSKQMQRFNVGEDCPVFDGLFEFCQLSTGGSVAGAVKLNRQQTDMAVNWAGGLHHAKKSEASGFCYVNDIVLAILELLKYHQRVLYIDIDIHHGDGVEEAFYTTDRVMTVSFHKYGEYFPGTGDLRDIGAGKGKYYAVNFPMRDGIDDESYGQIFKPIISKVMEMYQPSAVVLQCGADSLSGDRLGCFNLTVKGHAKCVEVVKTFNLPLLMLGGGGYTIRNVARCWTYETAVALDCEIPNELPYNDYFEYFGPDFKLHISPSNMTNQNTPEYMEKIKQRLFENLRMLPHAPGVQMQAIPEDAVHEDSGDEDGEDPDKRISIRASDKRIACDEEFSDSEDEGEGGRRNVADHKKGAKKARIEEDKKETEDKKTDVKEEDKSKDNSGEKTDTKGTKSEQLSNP
Histone deacetylase 1, sequence (Q13547 whole entry, the tested form may be a part): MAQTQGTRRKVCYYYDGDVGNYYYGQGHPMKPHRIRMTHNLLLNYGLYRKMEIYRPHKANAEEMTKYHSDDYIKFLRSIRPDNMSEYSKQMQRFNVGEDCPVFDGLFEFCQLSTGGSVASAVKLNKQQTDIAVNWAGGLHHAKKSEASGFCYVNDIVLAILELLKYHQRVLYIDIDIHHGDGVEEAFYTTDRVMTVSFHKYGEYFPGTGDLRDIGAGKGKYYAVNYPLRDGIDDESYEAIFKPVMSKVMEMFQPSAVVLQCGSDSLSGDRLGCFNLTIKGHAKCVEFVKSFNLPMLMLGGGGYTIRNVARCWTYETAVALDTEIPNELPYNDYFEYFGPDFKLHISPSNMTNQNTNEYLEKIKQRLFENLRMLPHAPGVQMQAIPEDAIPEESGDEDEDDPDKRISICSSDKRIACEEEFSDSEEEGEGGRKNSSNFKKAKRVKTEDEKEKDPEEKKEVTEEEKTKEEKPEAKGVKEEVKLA

Question: Which Activity (KB7D [1]) does the source give for `COc1ccc(S(=O)(=O)Nc2ccccc2NCc2ccc(C(=O)Nc3ccccc3N)cc2)cc1` here?
Answer: The Activity was “Active”.

Question: What about the Activity (KB-VIN [2]) of the same molecule?
Answer: The Activity was “Active”.

Question: What about the IC50 (Histone deacetylase 8) of the same molecule?
Answer: Its IC50 is greater than 10 µM.

Question: What about the IC50 (Histone deacetylase 2) of the same molecule?
Answer: The IC50 was 1.47 µM.

Question: What about the Activity (KB-VIN [3]) of the same molecule?
Answer: Its Activity is “Active”.

Question: What about the IC50 (Histone deacetylase 1) of the same molecule?
Answer: Its IC50 is 1.07 µM.

Question: And the Activity (KB7D [4])?
Answer: The Activity was “Dose-dependent effect”.

Question: What about the Activity (KB7D [5]) of the same molecule?
Answer: The Activity was “Active”.

Question: And the Activity (Tubulin (Homo sapiens) [6])?
Answer: The Activity was 16%.

Question: And the Activity (KB7D [7])?
Answer: Its Activity is “Dose-dependent effect”.

Question: What about the Activity (Tubulin (Homo sapiens) [8]) of the same molecule?
Answer: Its Activity is 17.8%.

Question: What about the Activity (KB7D [9]) of the same molecule?
Answer: Its Activity is “Active”.

Question: And the GI50 (KB)?
Answer: The GI50 was 0.01 µM.

Question: What about the Activity (KB-VIN [10]) of the same molecule?
Answer: The Activity was “Active”.

Question: And the Activity (KB7D [11])?
Answer: The Activity was “Active”.

Question: What about the IC50 [12] of the same molecule?
Answer: The IC50 was 2.27 µM.

Question: What about the Activity (KB7D [13]) of the same molecule?
Answer: The Activity was “Active”.

Question: And the Activity (KB7D [14])?
Answer: Its Activity is “Dose-dependent effect”.

Question: And the Activity (KB7D [15])?
Answer: Its Activity is “Dose-dependent effect”.

Question: What about the Activity (Tubulin (Homo sapiens) [16]) of the same molecule?
Answer: Its Activity is “Active”.

Question: And the Activity (KB-VIN [17])?
Answer: Its Activity is “Active”.

Question: What about the Activity (KB-VIN [18]) of the same molecule?
Answer: Its Activity is “Dose-dependent effect”.
